From ChEMBL document CHEMBL2375232, “4-Amino-2-arylamino-5-indoloyl/cinnamoythiazoles, analogs of topsentin-class of marine alkaloids, induce apoptosis in HeLa cells” (Eur J Med Chem, 2013) come the findings set out here.

Test [1] concerns HeLa. The test is described as follows: Cell cycle arrest in human HeLa cells assessed as accumulation at G2/M phase after 48 hrs by flow cytometry analysis (reference value: 16.6 +/- 0.16%). The class given is functional.
Test [2] relates to HeLa. The test is described as follows: Inhibition of TNFalpha-induced NFkappaB activation (unknown origin) expressed in human HeLa cells at IC50 treated 24 hrs before TNFalpha challenge measured after 5 hrs by luciferase reporter gene assay. Format: cell-based. (Reporter assays use an easily measured gene product as a stand-in for the process of interest.)
The test system of test [3] is HeLa. The test is described as follows: Cytotoxicity against human HeLa cells after 48 hrs by alamar blue assay. The class given is functional, cell-based. Put shortly:
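Alamar blue (resazurin) viability assay. HeLa cells seeded at 5000 cells/well, treated 24 h later with a range of concentrations for 48 h. Alamar blue (0.2 mg/mL) was then added for 2–4 h and absorbance read at 570 and 595 nm. Survival is percent of untreated control; IC50 taken from the concentration–response curves; three experiments in triplicate.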
In general terms: The colour change of resazurin is a common sign of viable cells or microbes.

Test [4] relates to HeLa. Description: Induction of apoptosis in human HeLa cells assessed as activation of caspase 9 after 48 hrs by fluorescence assay relative to control. The class given is functional. Put shortly:
(§1)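 Fluorogenic substrate assay. 1×10⁶ HeLa cells treated 48 h, lysed in Tris/phosphate buffer pH 7.5 with 1% Triton X-100. Lysate incubated 1 h at 37 °C in PIPES assay buffer pH 7.2 (DTT, EDTA, CHAPS, sucrose) with Ac-DEVD-AFC (caspase 3), Ac-IETD-AFC (caspase 8) or Ac-LEHD-AFC (caspase 9). AFC read at excitation 400 nm, emission 480–520 nm; fold RFU over untreated control; mean ± SD of three experiments.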

For test [5], the system named is HeLa. Description: Cell cycle arrest in human HeLa cells assessed as accumulation at S phase after 48 hrs by flow cytometry analysis (reference value: 7.2 +/- 0.77%). Format: functional.
For test [6], the system named is HeLa. The test is described as follows: Induction of apoptosis in human HeLa cells assessed as nuclear condensation using DAPI staining at IC50 after 48 hrs by fluorescence microscopic analysis. The class given is functional, cell-based. Put shortly: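 They were PBS-washed, stained with DAPI (1 µg/mL in methanol) for 10 min at 37 °C and imaged by fluorescence microscopy. Condensed chromatin or fragmented nuclei scored as apoptotic; three independent experiments.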

For test [7], the system named is HeLa. Description: Cell cycle arrest in human HeLa cells assessed as accumulation at sub-G0 phase after 24 hrs by flow cytometry analysis (reference value: 1.2 +/- 0.29%). Format: functional. Background: A flow cytometer gives signals particle by particle.
Test [8] deals with HeLa. Description: Cell cycle arrest in human HeLa cells assessed as accumulation at G0/G1 phase after 48 hrs by flow cytometry analysis (reference value: 73.1 +/- 1.02%). Format: functional.
Test [9] deals with HeLa. Description: Cell cycle arrest in human HeLa cells assessed as accumulation at G0/G1 phase after 24 hrs by flow cytometry analysis (reference value: 80.7 +/- 0.47%). Format: functional.
The subject of test [10] is HeLa. The test is described as follows: Cell cycle arrest in human HeLa cells assessed as accumulation at sub-G0 phase after 48 hrs by flow cytometry analysis (reference value: 2.3 +/- 0.37%). Format: functional.
The subject of test [11] is HeLa. The test is described as follows: Induction of apoptosis in human HeLa cells assessed as activation of caspase 3 after 48 hrs by fluorescence assay relative to control. The class given is functional. Put shortly:
as §1

Test [12] has as its system HeLa. The test is described as follows: Cell cycle arrest in human HeLa cells assessed as accumulation at S phase after 24 hrs by flow cytometry analysis (reference value: 4.5 +/- 0.2%). Format: functional.
Test [13] concerns HeLa. Description: Induction of apoptosis in human HeLa cells using acridine orange/ethidium bromide staining at IC50 after 48 hrs by fluorescence microscopic analysis. Format: functional, cell-based. Put shortly: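 HeLa cells seeded at 75000/well in 24-well plates, treated at IC50 for 48 h, PBS-washed and stained with acridine orange/ethidium bromide mixture (each 100 µg/mL) for 30 min at 37 °C. Apoptotic morphology assessed by fluorescence microscopy; three independent experiments in duplicate.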

The subject of test [14] is HeLa. The test is described as follows: Induction of apoptosis in human HeLa cells assessed as activation of caspase 8 after 48 hrs by fluorescence assay relative to control. Format: functional. Put shortly: as §1
Test [15] deals with HeLa. Description: Induction of apoptosis in human HeLa cells assessed as loss of mitochondrial membrane potential using JC-1 staining after 48 hrs by fluorescence microscopic analysis. The class given is functional, cell-based. Put shortly: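 Treated cells (48 h, 24-well plates) were given JC-1 diluted in medium and incubated 10 min at 37 °C (or 15 min at RT), washed twice in PBS and viewed by fluorescence microscopy. Orange/red fluorescence marks intact membrane potential; green marks its loss. Confirmed in three independent experiments.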

Test [16] concerns HeLa. The test is described as follows: Cell cycle arrest in human HeLa cells assessed as accumulation at G2/M phase after 24 hrs by flow cytometry analysis (reference value: 13.2 +/- 0.48%). The class given is functional.

The source made the active and inactive calls. No cut-off for these calls is given here.

As usually defined, the inhibition is the change of the read-out against control, counted positive when it falls. A higher inhibition goes with strong suppression. Usually IC50 stands for the concentration needed to halve the response being measured. Low readings indicate greater potency in that assay, high ones weaker potency in that assay. Consider `COc1ccc(Nc2nc(N)c(C(=O)c3c[nH]c4ccccc34)s2)cc1`, for which the Activity in [1] is on record as 12.5%; in test [5], 7.8%; in [7] it was 16.7%; in test [8], 24%; in [9], 43.2%; in test [10] it was 49%. The Activity in test [12] is given as 4.2%; in [16], 35.3%. The molecule also registered an inhibition in test [2] of 34%. Also, in [3], the half-inhibitory concentration (IC50) amounted to 1 µM. Moreover, the figures for the “fold change (FC)” value in [4], in test [11] and in test [14] were 1.6, 2.8 and 1.1, respectively. Further, the result in [6], in test [13] and in test [15] was Active.

Consider `COc1cc(/C=C/C(=O)CC(=O)/C=C/c2ccc(O)c(OC)c2)ccc1O` [CURCUMIN], for which the inhibition in [2] was determined as 79%. Also, the “fold change (FC)” value in test [4] came out at 1.7; in [11] it was 2.1; in test [14] it was 1.4. Further, the outcome in test [15] was Active.

On to `Nc1nc(Nc2ccc(Cl)cc2)sc1C(=O)c1c[nH]c2ccccc12`, for which the Activity in test [1] is 21.56%; in test [5], 8.95%; in test [7], 23.74%; in test [8] it was 13.75%; in [9], 56.34%; in [10], 55.33%. The Activity in test [12] came out at 8.12%; in test [16] it was 11.8%. This molecule also came in with an inhibition in test [2] of 80%. Moreover, the half-inhibitory concentration (IC50) in [3] worked out at 45 µM. The “fold change (FC)” value came to 2.5 in [4], 2.5 in test [11] and 0.96 in test [14]. Further, the outcome in test [6], in test [13] and in test [15] was Active.

For the molecule `COc1ccc(Nc2nc(Nc3ccc(Cl)cc3)c(C(=O)c3c[nH]c4ccccc34)s2)cc1`, the Activity in [1] is listed as 9.78%; in test [5], 7.69%; in [7], 13.17%; in test [8] it was 38.53%; in test [9], 59.13%; in test [10], 42.37%. For the same molecule, the Activity in test [12] was 10.19%; in test [16], 17.51%. The inhibition in [2] was determined as 72%. Further, the half-inhibitory concentration (IC50) in test [3] was 20 µM. The “fold change (FC)” value was determined as 4.4 in [4], 2.4 in test [11] and 1.54 in [14]. The result in [6], in test [13] and in test [15] was Active.

On to `COc1ccc(/C=C/C(=O)c2sc(Nc3ccc(Cl)cc3)nc2N)cc1O`, for which the Activity was determined as 35.8% in test [1]; 9% in [5]; 25.8% in test [7]; 15% in test [8]; 15.37% in test [9]; 35% in test [10]. The Activity came to 6.8% in test [12] and 51.4% in test [16]. The molecule also came in with an inhibition in test [2] of 56%. The same molecule registered an IC50 in test [3] of 30 µM. Besides, the “fold change (FC)” value in test [4] is given as 2.6; in test [11], 2.2; in test [14] it was 1.2. The result in [6], in test [13] and in test [15] was Active.

As to `COc1cc(/C=C/C(=O)c2sc(Nc3ccc(Cl)cc3)nc2N)ccc1O`, the Activity in test [1] came to 28.2%; in [5], 14.2%; in [7], 3.4%; in test [8], 38%; in test [9] it was 64.7%; in test [10], 16.7%. For the same molecule, the figures for the Activity in test [12] and in [16] were 4.4% and 27.2%, respectively. This molecule returned an inhibition in test [2] of 87%. Besides, in test [3], the IC50 came to 60 µM. Further, the figures for the “fold change (FC)” value in [4], in test [11] and in test [14] were 2.3, 1.5 and 0.9, respectively. The result in test [6], in test [13] and in test [15] was Active.
